Test results: ChEMBL document CHEMBL1123511, “Peptides of 2-aminopimelic acid: antibacterial agents that inhibit diaminopimelic acid biosynthesis” (1986)
≈ marks a conversion by molar mass, not a printed value. Where “and” joins values, the source holds several entries; their conditions need not be identical. Identical values can stand only once.

Assays:
[1] = tested on: Pseudomonas aeruginosa; test: Compound was tested in vitro for antibacterial activity against Pseudomonas aeruginosa 647 strain.; assay type: functional
How it was run: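 Broth microdilution MIC. Inocula were pre-grown on agar slants or in M9 or Davis-Mingoli minimal medium for 7–16 h at 37 °C. Peptides were dissolved in 50 mM potassium phosphate, pH 7.4, serially diluted 2- or 10-fold, and filter-sterilised. Wells held 10^5 cfu/mL in M-9 broth with thiamine and lysine, read after 16 h at 37 °C.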

[2] = tested on: Salmonella enteritidis; test: Compound was tested in vitro for antibacterial activity against Salmonella enteritidis E497 strain.; conditions: Salmonella enterica
[3] = tested on: Providencia rettgeri; test: Compound was tested in vitro for antibacterial activity against Providencia rettgeri AAB-137 strain.; assay type: functional
How it was run: (§1)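 Inocula grown on agar slants or in liquid M9 or Davis-Mingoli minimal medium for 7–16 h at 37 °C. Peptides dissolved in 50 mM potassium phosphate, pH 7.4, serially diluted 2- or 10-fold in the same buffer, filter-sterilized.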

[4] = tested on: Klebsiella pneumoniae; test: Compound was tested in vitro for antibacterial activity against Klebsiella pneumoniae 4200 strain.; assay type: functional; how it was run: as §1
[5] = tested on: Escherichia coli; test: Compound was tested in vitro for antibacterial activity against Escherichia coli CB64 strain; assay type: functional; how it was run: as §1
[6] = tested on: Enterobacter cloacae; test: Compound was tested in vitro for antibacterial activity against Enterobacter cloacae P99 strain; assay type: functional; how it was run: as §1
[7] = tested on: Serratia marcescens; test: Compound was tested in vitro for antibacterial activity against Serratia marcescens ATCC 13880 strain; assay type: functional; how it was run: as §1
[8] = Compound was tested in vitro for antibacterial activity against Citrobacter sp 2404 strain.; assay type: functional; how it was run: as §1
[9] = tested on: Enterobacter cloacae; test: Reversal of antibacterial activity by the compound, expressed as agar disc zone size with LL-DAP (0.76 ug/disc); No zone; assay type: functional, organism-based
[10] = tested on: Enterobacter cloacae; test: Reversal of antibacterial activity by the compound, expressed as agar disc zone size with LL-DAP (0.19 ug/disc); assay type: functional
[11] = tested on: Enterobacter cloacae; test: Reversal of antibacterial activity by the compound, expressed as agar disc zone size with L-Ala-LL-DAP (0.0 ug/disc); assay type: functional
[12] = tested on: Enterobacter cloacae; test: Reversal of antibacterial activity by the compound, expressed as agar disc zone size with LL-DAP (0.0 ug/disc); assay type: functional
[13] = tested on: Enterobacter cloacae; test: Reversal of antibacterial activity by the compound, expressed as agar disc zone size with L-Ala-LL-DAP (26 ug/disc); No zone; assay type: functional, organism-based
[14] = tested on: Enterobacter cloacae; test: Reversal of antibacterial activity by the compound, expressed as agar disc zone size with L-Ala-LL-DAP (6.5 ug/disc); assay type: functional
[15] = tested on: Enterobacter cloacae; test: Reversal of antibacterial activity by the compound, expressed as agar disc zone size with LL-DAP (0.38 ug/disc); No zone; assay type: functional, organism-based

**Q.** What does the source list for `C[C@H](NC(=O)[C@@H](N)CCCCC(=O)O)C(=O)O`?
**A.** MIC [1]: > 1000 µg/mL; MIC [2]: 8 µg/mL (≈ 32.5 µM); MIC [3]: < 1 µg/mL; MIC [4]: 8 µg/mL (≈ 32.5 µM); MIC [5]: 2 µg/mL (≈ 8.12 µM); MIC [6]: 4 µg/mL (≈ 16.2 µM); MIC [7]: 2 µg/mL (≈ 8.12 µM); MIC [8]: 2 µg/mL (≈ 8.12 µM)

**Q.** For `C[C@H](N)C(=O)N[C@@H](C)C(=O)N[C@@H](CCCCC(=O)O)C(=O)O`, which Zone size [9] is on record?
**A.** The Zone size was “No zone”.

**Q.** And the Zone size [10]?
**A.** Its Zone size is 17 mm and 21 mm.

**Q.** And the Zone size [11]?
**A.** Its Zone size is 25 mm.

**Q.** What about the Zone size [12] of the same molecule?
**A.** Its Zone size is 25 mm.

**Q.** And the MIC [2]?
**A.** Its MIC is 2 µg/mL (≈ 6.3 µM).

**Q.** And the MIC [3]?
**A.** The MIC was 125 µg/mL (≈ 394 µM).

**Q.** And the MIC [4]?
**A.** The MIC was 1000 µg/mL (≈ 3150 µM).

**Q.** What about the Zone size [13] of the same molecule?
**A.** The Zone size was “No zone”.

**Q.** And the MIC [5]?
**A.** Its MIC is 31 µg/mL (≈ 97.7 µM).

**Q.** And the MIC [6]?
**A.** The MIC was 63 µg/mL (≈ 199 µM).

**Q.** What about the MIC [7] of the same molecule?
**A.** Its MIC is 16 µg/mL (≈ 50.4 µM).

**Q.** What about the Zone size [14] of the same molecule?
**A.** Its Zone size is 9 mm and 15 mm.

**Q.** And the MIC [8]?
**A.** Its MIC is 250 µg/mL (≈ 788 µM).

**Q.** And the Zone size [15]?
**A.** Its Zone size is “No zone”.

**Q.** For `C[C@H](N)C(=O)N[C@@H](CCCCC(=O)O)C(=O)O`, which MIC [1] is on record?
**A.** The MIC was 1000 µg/mL (≈ 4060 µM).

**Q.** And the MIC [2]?
**A.** Its MIC is 16 µg/mL (≈ 65 µM).

**Q.** What about the MIC [3] of the same molecule?
**A.** Its MIC is 4 µg/mL (≈ 16.2 µM).

**Q.** And the MIC [4]?
**A.** The MIC was 16 µg/mL (≈ 65 µM).

**Q.** What about the MIC [5] of the same molecule?
**A.** The MIC was 16 µg/mL (≈ 65 µM).

**Q.** What about the MIC [6] of the same molecule?
**A.** The MIC was 4 µg/mL (≈ 16.2 µM).

**Q.** What about the MIC [7] of the same molecule?
**A.** Its MIC is 8 µg/mL (≈ 32.5 µM).

**Q.** What about the MIC [8] of the same molecule?
**A.** The MIC was 8 µg/mL (≈ 32.5 µM).

**Q.** Which MIC [2] does the source give for `O=C(O)CCCC[C@H](NC(=O)[C@@H]1CCCN1)C(=O)O` here?
**A.** Its MIC is greater than 1000 µg/mL.

**Q.** And the MIC [3]?
**A.** The MIC was 250 µg/mL (≈ 918 µM).

**Q.** And the MIC [4]?
**A.** Its MIC is 63 µg/mL (≈ 231 µM).

**Q.** What about the MIC [5] of the same molecule?
**A.** The MIC was 500 µg/mL (≈ 1840 µM).

**Q.** And the MIC [6]?
**A.** The MIC was 250 µg/mL (≈ 918 µM).

**Q.** And the MIC [7]?
**A.** The MIC was greater than 1000 µg/mL.

**Q.** What about the MIC [8] of the same molecule?
**A.** Its MIC is 250 µg/mL (≈ 918 µM).

**Q.** Which MIC [1] does the source give for `CC(N)C(=O)NCCP(=O)(O)O` (centres undefined) [ALAFOSALIN] here?
**A.** Its MIC is greater than 100 µg/mL.

**Q.** What about the MIC [2] of the same molecule?
**A.** The MIC was 50 µg/mL (≈ 255 µM).

**Q.** And the MIC [3]?
**A.** The MIC was greater than 100 µg/mL.

**Q.** And the MIC [4]?
**A.** The MIC was 1.6 µg/mL (≈ 8.16 µM).

**Q.** What about the MIC [5] of the same molecule?
**A.** Its MIC is less than 0.1 µg/mL.

**Q.** And the MIC [6]?
**A.** Its MIC is 100 µg/mL (≈ 510 µM).

**Q.** And the MIC [7]?
**A.** The MIC was 1.6 µg/mL (≈ 8.16 µM).

**Q.** What about the MIC [8] of the same molecule?
**A.** The MIC was 25 µg/mL (≈ 127 µM).

**Q.** Which results are given for `N[C@@H](CCCCC(=O)O)C(=O)N1CCC[C@H]1C(=O)O`?
**A.** MIC [2]: > 1000 µg/mL; MIC [3]: 4 µg/mL (≈ 14.7 µM); MIC [4]: 16 µg/mL (≈ 58.8 µM); MIC [5]: > 1000 µg/mL; MIC [6]: 8 µg/mL (≈ 29.4 µM); MIC [7]: > 1000 µg/mL; MIC [8]: > 1000 µg/mL

**Q.** With `NC(CCCCC(=O)O)C(=O)O` (centres undefined) as the molecule, how does the MIC [1] read?
**A.** The MIC was greater than 1000 µg/mL.

**Q.** And the MIC [2]?
**A.** Its MIC is greater than 1000 µg/mL.

**Q.** And the MIC [4]?
**A.** The MIC was 500 µg/mL (≈ 2850 µM).

**Q.** What about the MIC [5] of the same molecule?
**A.** Its MIC is greater than 1000 µg/mL.

**Q.** What about the MIC [6] of the same molecule?
**A.** The MIC was greater than 1000 µg/mL.

**Q.** And the MIC [7]?
**A.** Its MIC is greater than 1000 µg/mL.

**Q.** What about the MIC [8] of the same molecule?
**A.** The MIC was greater than 1000 µg/mL.
